Source: ChEMBL document CHEMBL4428039, “Anticancer properties of new synthetic hybrid molecules combining naphtho[2,3-b]furan-4,9-dione or benzo[f]indole-4,9-dione motif with phosphonate subunit” (Eur J Med Chem, 2016)
The source made the active and inactive calls. The rule behind the calls is not given here.

Experiments:
[1] = system: NALM-6; assay: Cytotoxicity against human NALM6 cells assessed as inhibition of metabolic activity after 48 hrs by MTT assay; assay type: functional, cell-based; settings: NALM-6, 48 h
Method in brief: (§1)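 Exponentially growing cells seeded in 96-well plates and grown 24 h. Compounds in DMSO, diluted in medium (final DMSO <0.1%), added at 10^-7 to 10^-3 M for 48 h. MTT (5 mg/mL in PBS) then added for 2 h. Formazan dissolved in DMSO and read at 560 nm against untreated cells. IC50 taken from concentration–response curves; mean ± SD of ≥3 experiments.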

[2] = system: HL-60; assay: Cytotoxicity against human HL60 cells assessed as inhibition of metabolic activity after 48 hrs by MTT assay; assay type: functional, cell-based; settings: HL-60, 48 h; method in brief: as §1
[3] = system: MCF7; assay: Cytotoxicity against human MCF7 cells assessed as inhibition of metabolic activity after 48 hrs by MTT assay; assay type: functional, cell-based; settings: MCF7, 48 h; method in brief: as §1
[4] = system: HUVEC; assay: Cytotoxicity against HUVEC assessed as inhibition of metabolic activity after 48 hrs by MTT assay; assay type: ADME, cell-based; settings: Homo sapiens; method in brief: as §1
[5] = system: MCF-10A; assay: Cytotoxicity against human MCF10A cells assessed as inhibition of metabolic activity after 48 hrs by MTT assay; assay type: ADME, cell-based; method in brief: as §1
[6] = Selectivity index, ratio of IC50 for human MCF10A cells to IC50 for human MCF7 cells; assay type: toxicity; settings: MCF10A cells versus MCF7 cells, read-out: Ratio IC50
[7] = system: MCF7; assay: Induction of ROS generation in human MCF7 cells at 200 uM after 1 hr by Cellrox Green staining based flow cytometry; assay type: functional, cell-based
Method in brief: (§2)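 Positive-control ROS measurement in HL-60 and MCF-7 cells: menadione 200 µM for 1 h. Cells then stained with 5 µM CellROX Green for 30 min at 37 °C and analysed by flow cytometry. 3–4 independent experiments in triplicate, mean ± SEM.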

[8] = system: HL-60; assay: Induction of ROS generation in human HL60 cells at 200 uM after 1 hr by Cellrox Green staining based flow cytometry; assay type: functional, cell-based; method in brief: as §2
[9] = system: MCF7; assay: Cell cycle arrest in human MCF7 cells assessed as accumulation at G2/M phase at 3.4 +/- 0.15 uM after 24 hrs by DAPI staining based flow cytometry (reference value: 23%); assay type: functional
[10] = system: HL-60; assay: Cell cycle arrest in human HL60 cells assessed as accumulation at G2/M phase at 7.27 +/- 0.08 uM after 24 hrs by DAPI staining based flow cytometry (reference value: 31.2%); assay type: functional
[11] = system: MCF7; assay: Induction of apoptosis in human MCF7 cells assessed as late apoptotic cells at 3.4 +/- 0.15 uM after 24 hrs by Annexin V-APC/propidium iodide staining based flow cytometry (reference value: 6.1%); assay type: functional
[12] = system: MCF7; assay: Induction of transmembrane potential depolarization in human MCF7 cells at 3.4 +/- 0.15 uM after 24 hrs by JC-10 staining based flow cytometry (reference value: 18.2%); assay type: functional
[13] = system: MCF7; assay: Cell cycle arrest in human MCF7 cells assessed as accumulation at S phase at 3.4 +/- 0.15 uM after 24 hrs by DAPI staining based flow cytometry (reference value: 22%); assay type: functional
[14] = system: HL-60; assay: Induction of transmembrane potential depolarization in human HL60 cells at 7.27 +/- 0.08 uM after 24 hrs by JC-10 staining based flow cytometry (reference value: 15.9%); assay type: functional
[15] = system: HL-60; assay: Cell cycle arrest in human HL60 cells assessed as accumulation at G0/G1 phase at 7.27 +/- 0.08 uM after 24 hrs by DAPI staining based flow cytometry (reference value: 39.5%); assay type: functional
[16] = system: HL-60; assay: Inhibition of cell proliferation in human HL60 cells assessed as reduction in BrdU incorporation at 7.27 +/- 0.08 uM after 24 hrs by DAPI staining based flow cytometry relative to control; assay type: functional
[17] = system: HL-60; assay: Induction of apoptosis in human HL60 cells assessed as increase in cleaved PARP positive cells at 7.27 +/- 0.08 uM after 24 hrs by DAPI staining based flow cytometry (reference value: 1.2 +/- 0.2%); assay type: functional
[18] = system: HL-60; assay: Induction of ROS generation in human HL60 cells at 7.27 +/- 0.08 uM after 24 hrs by Cellrox Green staining based flow cytometry relative to control; assay type: functional
[19] = system: HL-60; assay: Cell cycle arrest in human HL60 cells assessed as accumulation at subG0/G1 phase at 7.27 +/- 0.08 uM after 24 hrs by DAPI staining based flow cytometry (reference value: 3.1%); assay type: functional
[20] = system: HL-60; assay: Induction of DNA damage in human HL60 cells assessed as increase in H2AX phosphorylation at S139 residue at 7.27 +/- 0.08 uM after 24 hrs by DAPI staining based flow cytometry relative to control; assay type: functional
[21] = system: MCF7; assay: Induction of apoptosis in human MCF7 cells assessed as necrotic cells at 3.4 +/- 0.15 uM after 24 hrs by Annexin V-APC/propidium iodide staining based flow cytometry (reference value: 1.9%); assay type: functional
[22] = system: HL-60; assay: Cytotoxicity against human HL60 cells assessed as inhibition of metabolic activity after 24 hrs by MTT assay; assay type: functional, cell-based; settings: HL-60, 24 h
Method in brief: (§3)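 MTT assay on HL-60 or MCF-7 cells seeded and grown 24 h, then treated 24 h over 10^-7 to 10^-3 M (final DMSO <0.1%). MTT (5 mg/mL in PBS) added for 2 h. Formazan dissolved in DMSO and read at 560 nm against untreated cells. IC50 derived from concentration–response curves of ≥3 experiments.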

[23] = system: HL-60; assay: Induction of apoptosis in human HL60 cells assessed as late apoptotic cells at 7.27 +/- 0.08 uM after 24 hrs by Annexin V-APC/propidium iodide staining based flow cytometry (reference value: 2.7%); assay type: functional
[24] = system: MCF7; assay: Induction of apoptosis in human MCF7 cells assessed as increase in cleaved PARP positive cells at 3.4 +/- 0.15 uM after 24 hrs by DAPI staining based flow cytometry relative to control; assay type: functional, cell-based
[25] = system: MCF7; assay: Induction of ROS generation in human MCF7 cells at 3.4 +/- 0.15 uM after 24 hrs by Cellrox Green staining based flow cytometry relative to control; assay type: functional
[26] = system: MCF7; assay: Induction of apoptosis in human MCF7 cells assessed as early apoptotic cells at 3.4 +/- 0.15 uM after 24 hrs by Annexin V-APC/propidium iodide staining based flow cytometry (reference value: 5.9%); assay type: functional
[27] = system: HL-60; assay: Induction of apoptosis in human HL60 cells assessed as early apoptotic cells at 7.27 +/- 0.08 uM after 24 hrs by Annexin V-APC/propidium iodide staining based flow cytometry (reference value: 3.4%); assay type: functional
[28] = system: MCF7; assay: Cell cycle arrest in human MCF7 cells assessed as accumulation at G0/G1 phase at 3.4 +/- 0.15 uM after 24 hrs by DAPI staining based flow cytometry (reference value: 55%); assay type: functional
[29] = system: MCF7; assay: Induction of DNA damage in human MCF7 cells assessed as increase in H2AX phosphorylation at S139 residue at 3.4 +/- 0.15 uM after 24 hrs by DAPI staining based flow cytometry relative to control; assay type: functional
[30] = system: MCF7; assay: Induction of apoptosis in human MCF7 cells assessed as viable cells at 3.4 +/- 0.15 uM after 24 hrs by Annexin V-APC/propidium iodide staining based flow cytometry (reference value: 86.1%); assay type: functional
[31] = system: HL-60; assay: Cell cycle arrest in human HL60 cells assessed as accumulation at S phase at 7.27 +/- 0.08 uM after 24 hrs by DAPI staining based flow cytometry (reference value: 26.1%); assay type: functional
[32] = system: HL-60; assay: Induction of apoptosis in human HL60 cells assessed as necrotic cells at 7.27 +/- 0.08 uM after 24 hrs by Annexin V-APC/propidium iodide staining based flow cytometry (reference value: 0.1%); assay type: functional
[33] = system: MCF7; assay: Inhibition of cell proliferation in human MCF7 cells assessed as reduction in BrdU incorporation at 3.4 +/- 0.15 uM after 24 hrs by DAPI staining based flow cytometry relative to control; assay type: functional
[34] = system: MCF7; assay: Cytotoxicity against human MCF7 cells assessed as inhibition of metabolic activity after 24 hrs by MTT assay; assay type: functional, cell-based; settings: MCF7, 24 h; method in brief: as §3

Compound `CCOP(=O)(OCC)c1c2c(n(Cc3ccccc3Cl)c1O)C(=O)c1ccccc1C2=O` has an IC50 [1] of 60.1 µM, an IC50 [2] of 42.4 µM and an IC50 [3] of 65 µM.

Work on `COc1cccc2c1C(=O)c1c(O)c3c(c(O)c1C2=O)C[C@@](O)(C(=O)CO)C[C@@H]3O[C@H]1C[C@H](N)[C@H](O)[C@H](C)O1` [DOXORUBICIN] yielded an IC50 [4] of 1.4 µM, an IC50 [5] of 1.2 µM and an IC50 [2] of 0.11 µM.

Work on `CCOP(=O)(OCC)c1c(C)oc2c1C(=O)c1ccccc1C2=O` yielded an IC50 [1] of 5.85 µM, an IC50 [2] of 8.13 µM and an IC50 [3] of 5.7 µM.

Work on `CCOP(=O)(OCC)c1c(-c2ccccc2)oc2c1C(=O)c1ccccc1C2=O` yielded an IC50 [1] of 6.06 µM, an IC50 [2] of 6.01 µM and an IC50 [3] of 2.4 µM.

With `CCOP(=O)(OCC)c1c(-c2cc(F)c(Cl)nc2Cl)oc2c1C(=O)c1ccccc1C2=O` the selectivity ratio [6] was 4, the IC50 [4] was 4.85 µM and the IC50 [1] was 5.32 µM. The IC50 [5] was 9.79 µM, the IC50 [2] was 5.94 µM and the IC50 [3] was 2.85 µM.

`CCCn1c(O)c(P(=O)(OCC)OCC)c2c1C(=O)c1ccccc1C2=O` gave an IC50 [1] of 60 µM, an IC50 [2] of 56.2 µM and an IC50 [3] of 43.9 µM.

In the case of `CCOP(=O)(OCC)c1c2c(n(C3CC3)c1O)C(=O)c1ccccc1C2=O`, the IC50 [1] is reported as 51.3 µM, the IC50 [2] is reported as 65 µM and the IC50 [3] is reported as 102 µM.

With `CC1=CC(=O)c2ccccc2C1=O` the Activity [7] was “Active” and the Activity [8] was “Active”.

With `CCOP(=O)(OCC)c1c(-c2ccc(Cl)cc2Cl)oc2c1C(=O)c1ccccc1C2=O` the selectivity ratio [6] was 4, the IC50 [4] was 4.06 µM and the IC50 [1] was 4.82 µM. It also gave an IC50 [5] of 11.3 µM, an IC50 [2] of 5.44 µM and an IC50 [3] of 2.9 µM.

`CCOP(=O)(OCC)c1c2c(n(C)c1O)C(=O)c1ccccc1C2=O` showed an IC50 [1] of 61.7 µM, an IC50 [2] of 59.7 µM and an IC50 [3] of 50 µM.

With `CCOP(=O)(OCC)c1c(-c2ccccc2Cl)oc2c1C(=O)c1ccccc1C2=O` the Activity [9] was 16.4%, the selectivity ratio [6] was 4 and the Activity [10] was 26.1%. The Activity [11] was 19%, the Activity [12] was 50 - 50.1% and the Activity [13] was 22.4%. The Activity [14] was 44%, the Activity [15] was 33.5% and the “inhibition (INH)” value [16] was 91%. The Activity [17] was “<=82.8%”, the “fold change (FC)” value [18] was 10 and the Activity [19] was 8.2%. For the same compound, the Activity [20] was 40.7%, the Activity [21] was 5.6% and the IC50 [22] was 7.27 µM. The IC50 [4] was 3.73 µM, the Activity [23] was 27.8% and the IC50 [1] was 5.07 µM. The IC50 [5] was 10 µM, the Activity [24] was “inactive” and the IC50 [2] was 6.35 µM. For the same compound, the “fold change (FC)” value [25] was 10, the Activity [26] was 3% and the Activity [27] was 4.8%. The Activity [28] was 62%, the Activity [29] was 11.03% and the Activity [30] was 72.4%. The Activity [31] was 36.1%, the Activity [32] was 2.7% and the “inhibition (INH)” value [33] was 34%. The IC50 [34] was 3.4 µM and the IC50 [3] was 2.34 µM.

`CCOP(=O)(O)c1c(-c2ccccc2Cl)oc2c1C(=O)c1ccccc1C2=O` gave an IC50 [1] of 479 µM, an IC50 [2] of 487 µM and an IC50 [3] of 150 µM.

For `CCOP(=O)(OCC)c1c(-c2cccnc2Cl)oc2c1C(=O)c1ccccc1C2=O`, the IC50 [1] was 6.65 µM, the IC50 [2] was 8.66 µM and the IC50 [3] was 2.55 µM.

With `CCCCCCn1c(O)c(P(=O)(OCC)OCC)c2c1C(=O)c1ccccc1C2=O` the IC50 [1] was 44.3 µM, the IC50 [2] was 30.7 µM and the IC50 [3] was 19.5 µM.
